According to ChEMBL document CHEMBL1157197, “Design, synthesis and trypanocidal activity of lead compounds based on inhibitors of parasite glycolysis” (Bioorg Med Chem, 2008):

Legend:
[1] = target: T1, ATP-dependent 6-phosphofructokinase (Trypanosoma brucei, UniProt O15648); experiment: Inhibition of Trypanosoma brucei phosphofructokinase
T1 sequence (O15648 whole entry): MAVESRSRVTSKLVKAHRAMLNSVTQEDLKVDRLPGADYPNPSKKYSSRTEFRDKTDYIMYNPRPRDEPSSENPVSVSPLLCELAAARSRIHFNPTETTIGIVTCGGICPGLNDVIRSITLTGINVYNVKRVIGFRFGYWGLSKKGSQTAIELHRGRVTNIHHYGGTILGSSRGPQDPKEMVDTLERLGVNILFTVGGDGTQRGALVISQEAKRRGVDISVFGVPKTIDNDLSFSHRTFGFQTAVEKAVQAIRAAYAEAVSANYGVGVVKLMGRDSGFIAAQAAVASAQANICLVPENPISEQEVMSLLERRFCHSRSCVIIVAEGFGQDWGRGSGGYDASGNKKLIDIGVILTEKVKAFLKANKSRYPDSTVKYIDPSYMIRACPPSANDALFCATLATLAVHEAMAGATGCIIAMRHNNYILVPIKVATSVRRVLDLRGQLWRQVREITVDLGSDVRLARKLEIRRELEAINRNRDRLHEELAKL

[2] = target: T2, Pyruvate kinase (Leishmania mexicana) (UniProt Q27686); experiment: Inhibition of Leishmania mexicana pyruvate kinase assessed as enzyme residual activity at 5 mM
T2 sequence (whole entry): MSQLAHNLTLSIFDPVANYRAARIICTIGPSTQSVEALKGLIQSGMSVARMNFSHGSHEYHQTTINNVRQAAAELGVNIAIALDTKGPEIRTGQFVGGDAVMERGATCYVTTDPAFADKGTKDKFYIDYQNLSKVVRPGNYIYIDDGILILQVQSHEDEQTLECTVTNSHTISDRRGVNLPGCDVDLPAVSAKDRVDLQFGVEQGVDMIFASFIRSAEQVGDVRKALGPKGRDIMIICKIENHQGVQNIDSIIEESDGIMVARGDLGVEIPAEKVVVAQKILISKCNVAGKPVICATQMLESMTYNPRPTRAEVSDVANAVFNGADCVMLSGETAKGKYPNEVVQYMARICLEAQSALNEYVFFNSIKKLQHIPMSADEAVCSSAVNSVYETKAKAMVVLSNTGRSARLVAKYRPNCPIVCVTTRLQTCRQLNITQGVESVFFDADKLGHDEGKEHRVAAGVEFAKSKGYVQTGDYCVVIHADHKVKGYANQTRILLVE

[3] = target: T3, ATP-dependent 6-phosphofructokinase (Trypanosoma brucei) (UniProt O15648); experiment: Inhibition of Trypanosoma brucei phosphofructokinase assessed as enzyme residual activity at 1 mM
T3 sequence (whole entry): T1 sequence (O15648 whole entry)

Trypanosoma brucei = experiment: Antiparasitic activity against Trypanosoma brucei strain 427; assay type: functional; details: read-out: ED50 (the source's name)
Outline: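 Cultured bloodstream-form Trypanosoma brucei brucei strain 427 exposed to compounds in vitro; ED50 reported.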

[4] = target: T3, ATP-dependent 6-phosphofructokinase (Trypanosoma brucei); experiment: Inhibition of Trypanosoma brucei phosphofructokinase assessed as enzyme residual activity at 5 mM
Pyruvate kinase = target: T4, Pyruvate kinase (Leishmania mexicana, UniProt Q27686); experiment: Inhibition of Leishmania mexicana pyruvate kinase
T4 sequence (Q27686 whole entry): T2 sequence (whole entry)

SMILES	IC50 [1] [µM]	Activity [2] [%]	Activity [3] [%]	EC50 (Trypanosoma brucei) [µM]	Activity [4] [%]	IC50 (Pyruvate kinase) [µM]
O=C(Nc1ccccc1)[C@H]1O[C@H](CNCc2ccc(Cl)c(Cl)c2)[C@@H](O)[C@@H]1O			5.5			
OC[C@H]1O[C@H](CNC2CCCCCC2)[C@@H](O)[C@@H]1O		19		1880	63	71
O=C(NCc1ccc(Cl)c(Cl)c1)[C@H]1O[C@H](CNCc2ccc(Cl)c(Cl)c2)[C@@H](O)[C@@H]1O	23		0.9	30		
CCCCCCNC[C@H]1O[C@H](CO)[C@@H](O)[C@@H]1O		40		400		
O=C(Nc1cccc([N+](=O)[O-])c1)[C@H]1O[C@H](CNCc2ccc(Cl)c(Cl)c2)[C@@H](O)[C@@H]1O			1.7			
OC[C@H]1O[C@H](CNCc2ccc(Cl)c(Cl)c2)[C@@H](O)[C@@H]1O	410	43		130	5	
OC[C@H]1O[C@H](CNC2CCCc3ccccc32)[C@@H](O)[C@@H]1O (some centres undefined)		36		830	62	1200

Now from value to molecule, other results behind:

IC50 [1] [µM]	Activity [2] [%]	Activity [3] [%]	EC50 (Trypanosoma brucei) [µM]	Activity [4] [%]	SMILES	IC50 (Pyruvate kinase) [µM]
80	88.2	4.7	35		O=C(NC1CCCCCC1)[C@H]1O[C@H](CNCc2ccc(Cl)c(Cl)c2)[C@@H](O)[C@@H]1O	
50		2	110		C=CCNC(=O)[C@H]1O[C@H](CNCc2ccc(Cl)c(Cl)c2)[C@@H](O)[C@@H]1O	
		4			O=C(NCc1ccccc1)[C@H]1O[C@H](CNCc2ccc(Cl)c(Cl)c2)[C@@H](O)[C@@H]1O	
49		0.4			O=C(NCc1ccc(Cl)c(Cl)c1)[C@H]1O[C@H](CNC2CCCCCC2)[C@@H](O)[C@@H]1O	
